Measurements reported in EPA's CvTdb concentration-time database.

What was measured:
rat [1] = assay: concentration in blood after dosing; details: dosed: benzene, 40000 ppm, dermal, duration: 4 hr, male, F344
rat [2] = assay: concentration in blood after dosing; details: dosed: benzene, 40000 ppm, dermal, duration: 4 hr, male, F344; remark: listed apart in the source
rat [3] = assay: concentration in blood after dosing
rat [4] = assay: concentration in blood after dosing; details: dosed: benzene, 40000 ppm, dermal, duration: 4 hr, male, F344; remark: listed apart in the source
rat [5] = assay: concentration in blood after dosing; details: dosed: benzene, 40000 ppm, dermal, duration: 4 hr, male, F344; remark: listed apart in the source
rat [6] = assay: concentration in adipose after dosing; details: dosed: benzene, 190 ppm, inhalation, duration: 6 hr, male, Fisher
human [7] = assay: concentration in urine after dosing; details: dosed: benzene, 30 mg/m^3, inhalation, duration: 4 hr, male
In short: (§1)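 Data points giving concentration or amount against time came from published in vivo toxicokinetic studies and from two structured collections. PubMed searching, classifier screening and manual review located the studies. Most points were digitised from plot screenshots using WebPlotDigitizer, the rest were copied from tables, and all keep their reported units.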

human [8] = assay: concentration in urine after dosing; details: dosed: benzene, 30 mg/m^3, inhalation, duration: 4 hr, male; remark: listed apart in the source
In short: as §1

human [9] = assay: concentration in urine after dosing; negative times count back from the end of exposure; details: dosed: benzene, 30 mg/m^3, inhalation, duration: 4 hr, male
In short: as §1

human [10] = assay: concentration in blood after dosing; negative times count back from the end of exposure; details: dosed: methyl tert-butyl ether, 25 ppm, inhalation, duration: 4 hr, male
In short: as §1

## c1ccccc1 [benzene]
Rat [1]; 0.5 h
  concentration in blood: 8340 ng/mL
Rat [1]; 1 h
  concentration in blood: 10300 ng/mL
Rat [1]; 2 h
  concentration in blood: 13100 ng/mL
Rat [1]; 3 h
  concentration in blood: 12300 ng/mL
Rat [1]; 4 h
  concentration in blood: 11500 ng/mL
Rat [2]; 0.5 h
  concentration in blood: 7850 ng/mL
Rat [2]; 1 h
  concentration in blood: 8900 ng/mL
Rat [2]; 2 h
  concentration in blood: 10100 ng/mL
Rat [2]; 3 h
  concentration in blood: 10700 ng/mL
Rat [2]; 4 h
  concentration in blood: 11400 ng/mL
Rat [3]; 0.5 h, dosed: benzene, 40000 ppm, dermal, duration: 4 hr, male, F344
  concentration in blood: 7380 ng/mL
Rat [3]; 1 h, dosed: benzene, 40000 ppm, dermal, duration: 4 hr, male, F344
  concentration in blood: 8530 ng/mL
Rat [3]; 2 h, dosed: benzene, 40000 ppm, dermal, duration: 4 hr, male, F344
  concentration in blood: 8050 ng/mL
Rat [3]; 3 h, dosed: benzene, 40000 ppm, dermal, duration: 4 hr, male, F344
  concentration in blood: 10400 ng/mL
Rat [3]; 4 h, dosed: benzene, 40000 ppm, dermal, duration: 4 hr, male, F344
  concentration in blood: 11700 ng/mL
Rat [4]; 0.5 h
  concentration in blood: 7670 ng/mL
Rat [4]; 1 h
  concentration in blood: 8220 ng/mL
Rat [4]; 2 h
  concentration in blood: 9710 ng/mL
Rat [4]; 3 h
  concentration in blood: 10600 ng/mL
Rat [4]; 4 h
  concentration in blood: 11100 ng/mL
Rat [5]; 0.5 h
  concentration in blood: 10000 ng/mL
Rat [5]; 1 h
  concentration in blood: 9650 ng/mL
Rat [5]; 2 h
  concentration in blood: 9690 ng/mL
Rat [5]; 3 h
  concentration in blood: 12300 ng/mL
Rat [5]; 4 h
  concentration in blood: 10200 ng/mL
Rat [6]; 0.4898 h
  concentration in adipose: 7580 ng/mL
Rat [6]; 0.99 h
  concentration in adipose: 19500 ng/mL
Rat [6]; 1.49 h
  concentration in adipose: 27500 ng/mL
Rat [6]; 1.989 h
  concentration in adipose: 34600 ng/mL
Rat [6]; 3.993 h
  concentration in adipose: 106000 ng/mL
Rat [6]; 5.974 h
  concentration in adipose: 159000 ng/mL
Rat [6]; 6.485 h
  concentration in adipose: 181000 ng/mL
Rat [6]; 6.98 h
  concentration in adipose: 142000 ng/mL
Rat [6]; 7.478 h
  concentration in adipose: 126000 ng/mL
Rat [6]; 8.014 h
  concentration in adipose: 95900 ng/mL
Rat [6]; 8.509 h
  concentration in adipose: 63800 ng/mL
Rat [6]; 8.999 h
  concentration in adipose: 70400 ng/mL
Rat [6]; 10 h
  concentration in adipose: 41500 ng/mL
Rat [6]; 11.99 h
  concentration in adipose: 13400 ng/mL
Rat [6]; 15 h
  concentration in adipose: 8140 ng/mL

## Oc1ccccc1 [phenol]
Human [7]; 0 h
  concentration in urine: 72.9 µM
Human [7]; 2 h
  concentration in urine: 113 µM
Human [7]; 4 h
  concentration in urine: 226 µM
Human [7]; 6 h
  concentration in urine: 207 µM
Human [7]; 8 h
  concentration in urine: 143 µM
Human [7]; 10 h
  concentration in urine: 180 µM
Human [7]; 12.06 h
  concentration in urine: 144 µM
Human [7]; 14 h
  concentration in urine: 87.1 µM
Human [7]; 20.36 h
  concentration in urine: 70.2 µM
Human [7]; 24.06 h
  concentration in urine: 112 µM
Human [7]; 27.03 h
  concentration in urine: 80.5 µM
Human [7]; 32 h
  concentration in urine: 82.7 µM
Human [7]; 38.06 h
  concentration in urine: 73.4 µM
Human [7]; 42.55 h
  concentration in urine: 45.5 µM
Human [7]; 47.58 h
  concentration in urine: 65.6 µM
Human [7]; 52.48 h
  concentration in urine: 50.5 µM
Human [8]; 0 h
  concentration in urine: 61.4 µM
Human [8]; 2 h
  concentration in urine: 82.2 µM
Human [8]; 4 h
  concentration in urine: 186 µM
Human [8]; 5.939 h
  concentration in urine: 193 µM
Human [8]; 8 h
  concentration in urine: 143 µM
Human [8]; 10 h
  concentration in urine: 129 µM
Human [8]; 12.06 h
  concentration in urine: 109 µM
Human [8]; 14.36 h
  concentration in urine: 102 µM
Human [8]; 15.52 h
  concentration in urine: 80.2 µM
Human [8]; 23.33 h
  concentration in urine: 176 µM
Human [8]; 26.24 h
  concentration in urine: 68.4 µM
Human [8]; 37.03 h
  concentration in urine: 45.6 µM
Human [8]; 38.55 h
  concentration in urine: 45 µM
Human [8]; 46.55 h
  concentration in urine: 87.7 µM
Human [8]; 47.52 h
  concentration in urine: 141 µM
Human [8]; 52 h
  concentration in urine: 95.1 µM
Human [9]; 0 h
  concentration in urine: 314 µM
Human [9]; 1.939 h
  concentration in urine: 244 µM
Human [9]; 4 h
  concentration in urine: 187 µM
Human [9]; 6.061 h
  concentration in urine: 200 µM
Human [9]; 8 h
  concentration in urine: 99.3 µM
Human [9]; 10.06 h
  concentration in urine: 114 µM
Human [9]; 18 h
  concentration in urine: 121 µM
Human [9]; 24.55 h
  concentration in urine: 51 µM
Human [9]; 30 h
  concentration in urine: 39.3 µM
Human [9]; 34.12 h
  concentration in urine: 38 µM
Human [9]; 42.3 h
  concentration in urine: 38.5 µM
Human [9]; 50.48 h
  concentration in urine: 52.2 µM
Human [9]; -2.061 h, during exposure
  concentration in urine: 124 µM
Human [9]; -4 h, during exposure
  concentration in urine: 23.7 µM

## COc1ccccc1N=Nc1c(O)ccc2ccccc12 [Solvent red1]
Rat [3]; 251 s, dosed: Solvent red1, 20 mg/kg, oral, Sprague Dawley
  concentration in blood: 2.62 ng/mL
Rat [3]; 0.2399 h, dosed: Solvent red1, 20 mg/kg, oral, Sprague Dawley
  concentration in blood: 122 ng/mL
Rat [3]; 0.4077 h, dosed: Solvent red1, 20 mg/kg, oral, Sprague Dawley
  concentration in blood: 341 ng/mL
Rat [3]; 0.7668 h, dosed: Solvent red1, 20 mg/kg, oral, Sprague Dawley
  concentration in blood: 990 ng/mL
Rat [3]; 1.067 h, dosed: Solvent red1, 20 mg/kg, oral, Sprague Dawley
  concentration in blood: 510 ng/mL
Rat [3]; 1.606 h, dosed: Solvent red1, 20 mg/kg, oral, Sprague Dawley
  concentration in blood: 274 ng/mL
Rat [3]; 2.085 h, dosed: Solvent red1, 20 mg/kg, oral, Sprague Dawley
  concentration in blood: 139 ng/mL
Rat [3]; 2.561 h, dosed: Solvent red1, 20 mg/kg, oral, Sprague Dawley
  concentration in blood: 90.5 ng/mL
Rat [3]; 3.615 h, dosed: Solvent red1, 20 mg/kg, oral, Sprague Dawley
  concentration in blood: 46.4 ng/mL
Rat [3]; 4.567 h, dosed: Solvent red1, 20 mg/kg, oral, Sprague Dawley
  concentration in blood: 15.8 ng/mL
Rat [3]; 5.518 h, dosed: Solvent red1, 20 mg/kg, oral, Sprague Dawley
  concentration in blood: 10.3 ng/mL
Rat [3]; 7.58 h, dosed: Solvent red1, 20 mg/kg, oral, Sprague Dawley
  concentration in blood: 8.35 ng/mL
Rat [3]; 9.583 h, dosed: Solvent red1, 20 mg/kg, oral, Sprague Dawley
  concentration in blood: 4.6 ng/mL
Rat [3]; 13.09 h, dosed: Solvent red1, 20 mg/kg, oral, Sprague Dawley
  concentration in blood: 4.34 ng/mL
Rat [3]; 18.04 h, dosed: Solvent red1, 20 mg/kg, oral, Sprague Dawley
  concentration in blood: 1.27 ng/mL
Rat [3]; 24.03 h, dosed: Solvent red1, 20 mg/kg, oral, Sprague Dawley
  concentration in blood: 0.824 ng/mL

## CC(C)(C)O [tert-butanol]
Human [10]; 0.1966 h
  concentration in blood: 14.8 µM
Human [10]; 0.4673 h
  concentration in blood: 15.1 µM
Human [10]; 0.8191 h
  concentration in blood: 15.4 µM
Human [10]; 2.091 h
  concentration in blood: 14.8 µM
Human [10]; 6.879 h
  concentration in blood: 11.6 µM
Human [10]; 20.02 h
  concentration in blood: 4.27 µM
Human [10]; -0.2367 h, during exposure
  concentration in blood: 13.1 µM
Human [10]; -1.076 h, during exposure
  concentration in blood: 10.4 µM
Human [10]; -2.296 h, during exposure
  concentration in blood: 6.17 µM
Human [10]; -3.435 h, during exposure
  concentration in blood: 3.36 µM
Human [10]; -3.999 h, during exposure
  concentration in blood: 0.0102 µM
